Screening data from PubChem BioAssay.
Only some compounds are listed: those with a hit (about 2.4% of all), similar ones and a draw of the others.
dFosB activator = activators of mouse delta FosB homodimer; P13346; activation, % at 25 µM; purified delta FosB, TAMRA-CDK5 oligo fluorescence polarization; percent of positive-control signal above neutral wells; 340,000 compounds, 0.99% hits;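 active = mean activation above about 17%, with every replicate also reaching it, limit read from the data, passing the limit was not always enough; inconclusive = only one of the two conditions met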
Target sequence (P13346 whole entry, looked up): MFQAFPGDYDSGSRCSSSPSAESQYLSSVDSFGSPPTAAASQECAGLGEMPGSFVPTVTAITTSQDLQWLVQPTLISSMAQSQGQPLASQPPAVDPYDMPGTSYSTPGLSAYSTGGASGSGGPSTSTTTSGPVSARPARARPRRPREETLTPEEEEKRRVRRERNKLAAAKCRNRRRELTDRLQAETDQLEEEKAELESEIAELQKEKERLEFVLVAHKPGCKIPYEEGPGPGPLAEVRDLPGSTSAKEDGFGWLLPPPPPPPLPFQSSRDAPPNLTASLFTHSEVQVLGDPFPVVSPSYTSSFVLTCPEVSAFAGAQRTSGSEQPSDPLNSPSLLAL
GSIS activator = primary screen for activators of insulin secretion dependent on glucose, INS-1E cells, GLuc reporter luminescence | INS-1E GLuc reporter insulin secretion, 2-3 h | activation, % at 16.6 µM | 370,000 compounds, 0.61% hits | AID 743287;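 active = lowest replicate activation of at least 40%, so every replicate reaches that level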;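 also: 0% = median of neutral control wells and 100% = median of IBMX positive control wells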
Rtt109 HAT inh = inhibitors of Candida albicans Rtt109/Vps75 histone acetyltransferase. Q5AAJ8. purified Rtt109/Vps75, ThioGlo CoA-SH fluorescence, 4 h. inhibition, % at 34.9 µM. 330,000 compounds, 0.16% hits. AID 540336;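 active = inhibition of at least 50% in every replicate; inconclusive = best replicate reaches 50% inhibition but some replicates fall short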
Target sequence (Q5AAJ8 whole entry, looked up): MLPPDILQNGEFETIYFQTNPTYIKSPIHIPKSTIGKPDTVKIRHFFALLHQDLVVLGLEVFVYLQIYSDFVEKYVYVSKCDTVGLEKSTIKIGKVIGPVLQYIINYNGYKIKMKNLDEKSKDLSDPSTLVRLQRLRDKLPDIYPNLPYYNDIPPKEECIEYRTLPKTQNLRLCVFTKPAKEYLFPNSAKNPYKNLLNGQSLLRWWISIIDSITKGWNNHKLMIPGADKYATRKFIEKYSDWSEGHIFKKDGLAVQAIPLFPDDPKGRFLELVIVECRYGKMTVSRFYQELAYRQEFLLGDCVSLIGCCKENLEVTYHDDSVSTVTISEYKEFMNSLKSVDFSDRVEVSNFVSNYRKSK
miR122 inh = blocks miR-122 activity in Huh7 sensor cells. Huh7 miR-122 Renilla luciferase sensor, 48 h; neutral wells = 0, positive control = 100. activation (reporter increase), % at 12.5 µM. 340,000 compounds, 0.3% hits. AID 602342;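 active = mean replicate activation score at least 90 and every replicate individually at or above 90; inconclusive = only one of the two criteria met; inactive = neither criterion met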;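 also: higher luciferase means less miR-122 activity so hits act as miR-122 inhibitors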
Cneo AK release = causes C. neoformans cell lysis. adenylate kinase release luminescence, 4 h; normalised: neutral wells 0, clomiphene wells 100. lysis activity, % at 15 µM. 360,000 compounds, 0.2% hits;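 active = mean lysis activity across replicates of at least 80%, whatever share of replicates individually reach that level; inactive = mean lysis activity below 80%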
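Material – log-phase Cryptococcus neoformans yeast cells · Input – 5 × 10^6 yeast cells/mL · Medium – fresh YPD growth medium · Doses – single compound concentration per well · Timing – static 4 h at 37 °C with compound, 1 h detection · Detection – adenylate kinase release luminescence · Read-out – signal increase indicating cell lysis · Control set – Clomiphene as positive lysis control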
HIV Env fusion = blocks HIV Env-driven cell-cell fusion; HeLa-JRFL Env/CEM21 cell fusion, luciferase; inhibition, % at 12.3 µM; 360,000 compounds, 1.1% hits; AID 651610;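 active = mean replicate inhibition score of at least 50 and every replicate individually at or above 50; inconclusive = only one of the two criteria met; inactive = mean below 50 and not all replicates reaching 50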;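 also: 0% = plate neutral controls and 100% = maraviroc near 300 nM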
* marks the source's active call; other numbers are inactive results; i = inactive; ? = inconclusive; . = not tested or not shown; ! = not active in a repeat; [ ] = remark or other dose.

SMILES	dFosB activator	GSIS activator	Rtt109 HAT inh	miR122 inh	Cneo AK release	HIV Env fusion
COc1ccccc1-c1ccc2c(c1)O[C@H](CN(C)S(=O)(=O)c1ccc(C)cc1)[C@H](C)CN([C@@H](C)CO)S2(=O)=O	.	18	.	22[16.7 µM]	1	43*[16.7 µM]
C[C@H]1CN([C@@H](C)CO)C(=O)c2cccc(NS(C)(=O)=O)c2O[C@H]1CN(C)C(=O)Nc1ccc2c(c1)OCO2	.	-3	.	-4[16.7 µM]	114*	-14[16.7 µM]
Cc1ccc(S(=O)(=O)N(C)C[C@H]2OCCCC[C@H](C)Oc3ccc(NC(=O)CCC(F)(F)F)cc3C(=O)N([C@@H](C)CO)C[C@H]2C)cc1	.	-21	.	5[16.7 µM]	0	16[16.7 µM]
CC(C)NC(=O)Nc1cccc2c1O[C@@H](CN(C)S(=O)(=O)c1cccs1)[C@H](C)CN([C@H](C)CO)C2=O	.	19	.	-4[16.7 µM]	.	-31[16.7 µM]
COc1cccc(S(=O)(=O)N(C)C[C@@H]2Oc3ncc(-c4cccc(F)c4)cc3C(=O)N([C@H](C)CO)C[C@@H]2C)c1	.	-17	.	0[16.7 µM]	112*	26[16.7 µM]
CC1(C(=O)NCc2ccccc2)Cc2c(-c3ccccc3)ccnc2O1 (stereo not given)	.	-13	.	9	1	-92
CC(C)CC#Cc1cnc2c(c1)C(=O)N([C@H](C)CO)C[C@H](C)[C@H](CN(C)S(C)(=O)=O)O2	.	-3	.	29[16.7 µM]	1	-85[16.7 µM]
O=C(C[C@H]1CC[C@H]2[C@@H](COC[C@@H](O)CN2C(=O)Nc2ccc(Cl)cc2)O1)N1CCCCC1	.	0	.	28[16.7 µM]	87*	.
O=C(OCCOc1cccc(Cl)c1)c1cc(S(=O)(=O)N2CCCCC2)ccc1N1CCOCC1	-3	38	17	.	6	75*
O=C1O[C@@H](c2ccccc2)[C@@H](c2ccccc2)N2[C@@H](c3ccc(OCCO)cc3)[C@]3(C(=O)Nc4ccc(C#CC5=CCCCC5)cc43)[C@@H](C(=O)NC[C@H](O)c3ccccc3)[C@H]12	.	.	.	.	-5	14[16.7 µM]
COC(=O)c1sc(NC(=O)c2cccc([N+](=O)[O-])c2)c(C(N)=O)c1C	6	78*	3	0	-3	2
COc1ccc(CC(=O)Nc2cccc(-c3nnc(-c4ccccc4)o3)c2)cc1OC	-6	-10	-12	-22	5	.
O=C(NC1CCCCC1)C(c1ccc(F)cc1)N(Cc1ccco1)C(=O)c1csnn1 (stereo not given)	-8	-2	10	-1	-2	63*
Cc1cc(C(=O)NC2CCCc3c2cnn3-c2ccc(C(C)(C)C)cc2)nn1C (stereo not given)	-6	-23	2	7	-3	82*
Cc1nc(C(=O)Nc2ccc(Cl)cc2)sc1C1(C)CC(c2cccc([N+](=O)[O-])c2)=NO1 (stereo not given)	0	7	5	.	-3	55*
CCC1CCCCN1S(=O)(=O)c1ccc(C(=O)Nc2nnc(C3CC3)o2)cc1 (stereo not given)	-7	.	-1	.	1	20
CCCC(=O)NC(=S)Nc1ccc(S(=O)(=O)Nc2ccc(OCC)cc2)cc1	-5	-32	7	181*	-3	-6
CCCN1C[C@H](C)[C@H](OC)CN(C)C(=O)c2ccc(NC(=O)c3ccccc3)cc2OC[C@@H]1C	.	25	.	14[16.7 µM]	-1	.
CC1(Cc2cc(Cl)ccc2C(F)(F)F)C(=O)Nc2ccc(S(=O)(=O)NC3CCCCC3)cc21 (stereo not given)	.	.	.	83	-2	16
CCCCS(=O)(=O)/C=C\C=C/S(=O)(=O)CCCC	4	.	149*	-31	.	.
O=C(NC[C@@H]1CC[C@@H]2[C@@H](CN2Cc2nccs2)O1)C1CCC1	.	.	.	.	.	13[16.7 µM]
CCS(=O)(=O)c1ncc(Cl)c(C(=O)Nc2ccc(C)cc2)n1	-6	63*	2	.	1	17
Cc1ccc(S(=O)(=O)Nc2cccc3c2O[C@@H](CN(C)C(=O)Nc2ccc4c(c2)OCO4)[C@@H](C)CN([C@H](C)CO)C3=O)cc1	.	-22	.	20[16.7 µM]	1	.
CC(C)(C)C(=O)Nc1nc2c(s1)CN(Cc1ccccc1)CC2	4	-12	1	.	.	-5
CC(C)NC(=O)NCC[C@H]1CC[C@H](NS(=O)(=O)c2ccccc2)[C@H](CO)O1	.	7	.	.	.	.
SMILES	dFosB activator	GSIS activator	Rtt109 HAT inh	miR122 inh	Cneo AK release	HIV Env fusion
O=C(c1ccccc1)c1ccc(-c2ccc(O)cc2)cc1	-2	-3	-5	92*	-1	-14
NC1=NC(c2cn(-c3ccccc3)nc2-c2cccs2)n2c(nc3ccccc32)N1 (stereo not given)	37*	.	-12	0	0	.
CCCc1c(-c2cccc(F)c2)ncn1CCc1ccccc1OC	.	-4	.	.	.	13
CO[C@H]1CN(C)C(=O)c2cc(NC(=O)NC(C)C)ccc2OC[C@@H](C)N(C(=O)CC2CC2)C[C@@H]1C	.	-3	.	0[16.7 µM]	0	-7[16.7 µM]
CN1c2ccc(-c3ccc(F)cc3)cc2[C@@H]2[C@@H](CCN2C(=O)Nc2ccc(F)cc2)[C@@H]1CO	.	-22	.	16[16.7 µM]	0	.
CC=Cc1ccc2n(c1=O)C[C@H]1[C@H](CO)[C@@H](C(=O)N(C)C)[C@@H]2N1CC1CCCC1 (mixture of isomers)	.	-3	.	.	.	.
COCC(=O)N1[C@H](CO)[C@@H](c2ccccc2)C12CN(C(=O)c1ccc(F)cc1)C2	.	8	.	.	.	.
Cc1noc(C)c1NC(=O)Nc1ccc2c(c1)CC(=O)N([C@@H](C)CO)C[C@H](C)[C@@H](CN(C)Cc1ccc(Cl)c(Cl)c1)O2	.	-5	.	109*[16.7 µM]	0	.
O=C1O[C@@H](c2ccccc2)[C@@H](c2ccccc2)N2[C@@H](c3ccc(OCCO)cc3)[C@]3(C(=O)Nc4ccccc43)[C@@H](C(=O)Nc3nc4ccccc4s3)[C@H]12	.	.	.	.	44	-3[16.7 µM]
Cc1nc2ccc(S(=O)(=O)N3CCCCC3)cc2s1	1	6	-1	2	-1	-5
Cc1ccc2[nH]c3c(c2c1)CCNC3=O	-1	3	1	.	-2	50
COC(=O)CN1C(c2ccccc2)=Nc2ccc(Cl)cc2C1c1ccccc1 (stereo not given)	-7	.	4	4	0	105*
C[C@@H]1CN([C@@H](C)CO)S(=O)(=O)c2ccc(C3=CCCCC3)cc2O[C@@H]1CN(C)S(=O)(=O)c1ccc(F)cc1	.	1	.	15[16.7 µM]	-8	62*[16.7 µM]
O=C(NCc1nc2ccccc2[nH]1)C1=C[C@H](C2CC2)C[C@H](OCc2ccc(CO)cc2)O1	4	-9	1	-10	81*!	2[16.7 µM]
COc1ccc(COC[B-](F)(F)F)cc1	.	44*	.	-6	3	.
C[C@@H]1CCCCO[C@@H](CN(C)C(=O)NC2CCCCC2)[C@H](C)CN([C@@H](C)CO)C(=O)c2cc(NS(=O)(=O)c3cccs3)ccc2O1	.	-14	.	-5[16.7 µM]	2	-1[16.7 µM]
Cc1ccc2nc3c(c(Nc4ccc(O)cc4)c2c1)CCC3	14	23	-6	.	0	-16
CCOc1cccc(-c2nnc3sc(C4CCCCC4)nn23)c1	-22	.	1	0	1	96*
CC(C)Oc1ccc(C(=O)CCN2CCOCC2)cc1	-7	51*	10	.	.	9
C[N+]1(C)CCC(=C2c3ccccc3CC(=O)c3sccc32)CC1	1	.	-15	24	0	64*
Cc1ccc(S(=O)(=O)N[C@@H]2CC[C@H](CCn3cc(C4CC4)nn3)O[C@H]2CO)cc1	.	1	.	.	3	-16[16.7 µM]
CCCCC1(COC(=O)CCC(=O)O)C(=O)N(c2ccccc2)N(c2ccccc2)C1=O	9	18	-11	-9	2	.
